Active and inactive are the calls of the source. The rule behind the calls is not given here. Residues, ends and D or L forms follow the SMILES beside them. *: point of attachment. NHBn = c1ccc(CN*)cc1
Legend:
[1] = molecular target: T1, Pyroglutamylated RF-amide peptide receptor (Homo sapiens) (UniProt Q96P65); experiment: Agonist activity at DYKDDDDK-flagged human GPR103 receptor expressed in CHO-K1 cells co-expressing G-protein alpha16 assessed as stimulation of calcium mobilization at 10' -12 to 10^-5 M after 2 mins by fluorometric analysis; type: functional, cell-based
T1 sequence (whole entry): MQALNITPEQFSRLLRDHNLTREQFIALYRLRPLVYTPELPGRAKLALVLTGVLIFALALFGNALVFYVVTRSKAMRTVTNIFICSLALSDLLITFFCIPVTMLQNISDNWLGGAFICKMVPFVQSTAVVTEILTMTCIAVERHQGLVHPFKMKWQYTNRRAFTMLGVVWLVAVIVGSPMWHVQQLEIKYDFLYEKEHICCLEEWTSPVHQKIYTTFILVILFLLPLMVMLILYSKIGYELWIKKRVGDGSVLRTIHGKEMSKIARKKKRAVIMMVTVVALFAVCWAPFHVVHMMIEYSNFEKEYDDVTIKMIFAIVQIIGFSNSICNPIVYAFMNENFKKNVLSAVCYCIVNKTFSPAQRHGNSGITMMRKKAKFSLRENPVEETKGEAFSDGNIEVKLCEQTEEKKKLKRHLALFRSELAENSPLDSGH
Procedure, shortened: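 CHO-K1 cells stably expressing Gα16 and C-terminally flag-tagged human GPR103 (Geneticin-selected), plated at 40 000 cells/well 24 h before assay. Loaded with 2 μM Fluo-4AM for 1 h, washed, then 30 min in HBSS with 2.5 mM probenecid and 5 mM HEPES. Peptides added at 10^-12 to 10^-5 M final and fluorescence read for 2 min. Triplicates; EC50 from sigmoidal variable-slope fit, at least three experiments.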

[2] = molecular target: T1, Pyroglutamylated RF-amide peptide receptor (Homo sapiens); experiment: Antagonist activity at DYKDDDDK-flagged human GPR103 receptor expressed in CHO-K1 cells co-expressing G-protein alpha16 assessed as inhibition of 26RFa-induced calcium mobilization after 2 mins by fluorometric analysis; type: functional, cell-based
Procedure, shortened: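 Same Gα16/flag-hGPR103 CHO-K1 cells, Fluo-4AM loading and HBSS/probenecid/HEPES buffer. Triplicates; IC50 reported as mean ± SEM of at least three experiments.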

| Activity [1] | inhibition [2] | SMILES |
| --- | --- | --- |
| inactive | inactive | C[C@H](NC(=O)[C@H](CCCNC(=N)N)NC(=O)[C@H](Cc1ccccc1)NC(=O)[C@H](CO)NC(=O)[C@H](Cc1ccccc1)NC(=O)CNC(=O)CN)C(N)=O (H-GGFSFRA-NH2) |
| inactive | inactive | CC(C)C[C@H](NC(=O)[C@H](CC(N)=O)NC(=O)CNC(=O)[C@H](CC(C)C)NC(=O)[C@@H]1CCCN1C(=O)CNC(=O)[C@H](CO)NC(=O)[C@@H](N)[C@@H](C)O)C(=O)N[C@@H](C)C(=O)N[C@@H](CCC(=O)O)C(=O)N[C@@H](CCC(=O)O)C(=O)N[C@@H](CC(C)C)C(=O)N[C@@H](CC(N)=O)C(=O)NCC(=O)N[C@@H](Cc1ccc(O)cc1)C(=O)N[C@@H](CO)C(=O)N[C@@H](CCCNC(=N)N)C(=O)N[C@@H](CCCCN)C(N)=O (H-TSGPLGNLAEELNGYSRK-NH2) |
| inactive | inactive | CC(C)C[C@H](NC(=O)[C@@H]1CCCN1)C(=O)NCC(=O)N[C@@H](CC(N)=O)C(=O)N[C@@H](CC(C)C)C(=O)N[C@@H](C)C(=O)N[C@@H](CCC(=O)O)C(=O)N[C@@H](CCC(=O)O)C(=O)N[C@@H](CC(C)C)C(=O)N[C@@H](CC(N)=O)C(=O)NCC(=O)N[C@@H](Cc1ccc(O)cc1)C(=O)N[C@@H](CO)C(=O)N[C@@H](CCCNC(=N)N)C(N)=O (H-PLGNLAEELNGYSR-NH2) |
| inactive | inactive | N=C(N)NCCC[C@H](NC(=O)[C@@H](Cc1ccccc1)NC(=O)[C@H](CO)NC(=O)[C@H](Cc1ccccc1)NC(=O)CNC(=O)CN)C(=O)N[C@@H](Cc1ccccc1)C(N)=O |
| inactive | inactive | CC(C)C[C@H](NC(=O)[C@H](CCC(=O)O)NC(=O)[C@H](CCC(=O)O)NC(=O)[C@H](C)NC(=O)[C@@H](N)CC(C)C)C(=O)N[C@@H](CC(N)=O)C(=O)NCC(=O)N[C@@H](Cc1ccc(O)cc1)C(=O)N[C@@H](CO)C(N)=O (H-LAEELNGYS-NH2) |
| inactive | inactive | N=C(N)NCCC[C@H](NC(=O)[C@H](Cc1ccccc1)NC(=O)[C@H](CO)NC(=O)[C@H](Cc1ccccc1)NC(=O)CNC(=O)CN)C(=O)NCc1ccccc1 (H-GGFSFR-NHBn) |
